Converted amounts (≈) assume the structure as drawn. The source made the active and inactive calls. The rule behind the calls is not given here.
Tests used:
Beta-lactamase VIM-2 [1] = target: T1, Beta-lactamase VIM-2 (Pseudomonas aeruginosa, UniProt Q9K2N0); experiment: Inhibition of Pseudomonas aeruginosa 301-5473 6His-tagged VIM-2 (V27 to E268 residues) expressed in Escherichia coli BL21 Star(DE3) pLysS using nitrocefin as substrate preincubated for 5 mins followed by substrate addition by spectrophotometric analysis
Summary of the method: (§1)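 Purified VIM-2 and GIM-1 were each used at 10 nM in 50 mM HEPES pH 7.2 with ZnCl₂ and BSA. Each enzyme was preincubated with inhibitor at 25 °C for 5 min, using sixteen concentrations in a 2-fold series. Nitrocefin was then added and the absorbance rise at 482 nm was read. Initial velocities, measured in triplicate, were fitted to log[inhibitor] vs response curves to give IC50. Line 3 is the ratio of the two IC50s.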

[2] = Inhibition of Klebsiella pneumoniae 6His-tagged NDM1 (G36 to R280 residues) expressed in Escherichia coli BL21 Star(DE3) pLysS using imipenem as substrate preincubated for 5 mins followed by substrate addition by spectrophotometric analysis
Summary of the method: (§2)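 His-tagged enzyme, TEV-cleaved, ~95% pure by SDS-PAGE. 10 nM enzyme with 16 inhibitor concentrations in a 2-fold series, in 50 mM HEPES pH 7.2 with ZnCl2 and BSA, preincubated 5 min at 25 °C. Then 100 µM substrate added: imipenem for NDM-1 read at 260 nm, nitrocefin for GIM-1 read at 482 nm. Initial rates in triplicate, fitted to a log[inhibitor] dose–response curve for IC50.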

GIM-1 protein = GIM-1 protein (Pseudomonas aeruginosa, UniProt Q704V1); experiment: Inhibition of Pseudomonas aeruginosa 6His-tagged GIM-1 (Q19 to D250 residues) expressed in Escherichia coli BL21 Star(DE3) pLysS using nitrocefin as substrate preincubated for 5 mins followed by substrate addition by spectrophotometric analysis; summary of the method: as §2
Sequence of GIM-1 protein (Q704V1 whole entry, the tested form may be a part): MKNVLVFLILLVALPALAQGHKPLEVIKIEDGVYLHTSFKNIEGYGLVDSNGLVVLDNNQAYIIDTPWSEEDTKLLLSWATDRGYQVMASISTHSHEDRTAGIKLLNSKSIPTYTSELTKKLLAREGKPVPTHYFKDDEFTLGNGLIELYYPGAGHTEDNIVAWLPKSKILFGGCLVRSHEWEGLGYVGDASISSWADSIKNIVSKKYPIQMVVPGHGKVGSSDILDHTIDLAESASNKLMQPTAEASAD

[3] = target: Beta-lactamase VIM-2 (Pseudomonas aeruginosa) (UniProt Q9K2N0); experiment: Inhibition of Pseudomonas aeruginosa 301-5473 VIM-2 expressed in Escherichia coli SNO3 whole cells using nitrocefin as substrate at 250 uM preincubated for 20 mins followed by substrate addition measured every min up to 60 mins by spectrophotometric analysis relative to control
Summary of the method: (§3)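 β-lactamase-negative E. coli SNO3 carrying blaVIM-2, blaGIM-1 or blaNDM-1 in pET26b(+). Hydrolysis of the reporter substrate followed as the initial slope over up to 60 min. Percent inhibition calculated from slopes relative to a no-inhibitor control; EDTA used as positive control.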

[4] = target: GIM-1 protein (Pseudomonas aeruginosa) (UniProt Q704V1); experiment: Inhibition of Pseudomonas aeruginosa GIM-1 expressed in Escherichia coli SNO3 whole cells using nitrocefin as substrate at 250 uM preincubated for 20 mins followed by substrate addition measured every min up to 60 mins by spectrophotometric analysis relative to control; summary of the method: as §3
Sequence of GIM-1 protein (Pseudomonas aeruginosa) (Q704V1 as listed by the source): as the sequence (Q704V1 whole entry, the tested form may be a part) above

Klebsiella pneumoniae [5] = experiment: Inhibition of Klebsiella pneumoniae NDM1 expressed in Escherichia coli SNO3 whole cells using imipenem as substrate at 250 uM preincubated for 20 mins followed by substrate addition measured every min up to 60 mins by spectrophotometric analysis relative to control; summary of the method: as §3
Pseudomonas aeruginosa [6] = experiment: Growth inhibition of Pseudomonas aeruginosa K34-7 after 20 hrs
Escherichia coli [7] = experiment: Inhibition of VIM-29 in Escherichia coli 50639799 assessed as potentiation of meropenem-induced antimicrobial activity by measuring meropenem MIC at 125 uM after 20 hrs (reference value: 8 to 32 mg/L)
Klebsiella pneumoniae [8] = experiment: Inhibition of NDM-1 in Klebsiella pneumoniae K66-45 assessed as potentiation of meropenem-induced antimicrobial activity by measuring meropenem MIC at 125 uM after 20 hrs (reference value: 32 to 64 mg/L)
Klebsiella pneumoniae [9] = experiment: Growth inhibition of Klebsiella pneumoniae K66-45 after 20 hrs
[10] = target: Beta-lactamase VIM-2 (Pseudomonas aeruginosa) (UniProt Q9K2N0); experiment: Inhibition of VIM-2 in Pseudomonas aeruginosa K34-7 assessed as potentiation of meropenem-induced antimicrobial activity by measuring meropenem MIC at 125 uM after 20 hrs (reference value: 32 to 64 mg/L)
[11] = Selectivity ratio of IC50 for Pseudomonas aeruginosa 6His-tagged GIM-1 (Q19 to D250 residues) expressed in Escherichia coli BL21 Star(DE3) pLysS to IC50 for Klebsiella pneumoniae 6His-tagged NDM1 (G36 to R280 residues) expressed in Escherichia coli BL21 Star(DE3) pLysS
Pseudomonas aeruginosa [12] = experiment: Selectivity ratio of IC50 for Pseudomonas aeruginosa 6His-tagged GIM-1 (Q19 to D250 residues) expressed in Escherichia coli BL21 Star(DE3) pLysS to IC50 for Pseudomonas aeruginosa 301-5473 6His-tagged VIM-2 (V27 to E268 residues) expressed in Escherichia coli BL21 Star(DE3) pLysS
Escherichia coli [13] = experiment: Growth inhibition of Escherichia coli 50639799 after 20 hrs
Beta-lactamase VIM-2 [14] = target: T1, Beta-lactamase VIM-2; experiment: Inhibition of Pseudomonas aeruginosa VIM-2 expressed in Escherichia coli NCB326-1B2 using nitrocefin as substrate after 5 mins by spectrophotometric analysis
Pseudomonas aeruginosa [15] = experiment: Selectivity ratio of IC50 for Pseudomonas aeruginosa 301-5473 6His-tagged VIM-2 (V27 to E268 residues) expressed in Escherichia coli BL21 Star(DE3) pLysS to IC50 for Pseudomonas aeruginosa 6His-tagged GIM-1 (Q19 to D250 residues) expressed in Escherichia coli BL21 Star(DE3) pLysS; summary of the method: as §1

Structure (SMILES)	IC50 (Beta-lactamase VIM-2 [1])	IC50 ([2]; read-out: IC50)	IC50 (GIM-1 protein; read-out: IC50)	inhibition [3]	inhibition [4]	inhibition (Klebsiella pneumoniae [5])	MIC (Pseudomonas aeruginosa [6])	MIC (Escherichia coli [7])	MIC (Klebsiella pneumoniae [8])	MIC (Klebsiella pneumoniae [9])	MIC [10]	Ratio IC50 [11]	Ratio IC50 (Pseudomonas aeruginosa [12])	MIC (Escherichia coli [13])	IC50 [2]	IC50 (GIM-1 protein)	IC50 (Beta-lactamase VIM-2 [14])	Ratio IC50 (Pseudomonas aeruginosa [15])
CC(=O)SCC(CCc1ccccc1)P(=O)(O)O (configuration not stated)	2.3 µM	2.9 µM	12 µM	94%	40%	39%	–	–	–	–	–	–	–	–	–	–	–	–
O=P(O)(O)C(CO)CCCc1ccccc1 (configuration not stated)	34 µM	77 µM	> 10 µM	66%	16%	–	–	–	–	–	–	–	–	–	–	–	–	–
SCC(CCCc1ccccc1)c1nnn[nH]1 (configuration not stated)	28 µM	12 µM	68 µM	67%	25%	16%	–	–	–	–	–	–	–	–	–	–	–	–
CCOP(=O)(OCC)C(CO)CCCCc1ccccc1 (configuration not stated)	> 10 µM	> 10 µM	280 µM	inactive	4%	1%	–	–	–	–	–	–	–	–	–	–	–	–
CCOP(=O)(OCC)C(CS)CCCc1ccccc1 (configuration not stated)	0.38 µM	1.8 µM	0.31 µM	79%	48%	62%	> 500 mg/L	8 mg/L	32 mg/L	> 500 mg/L	32 mg/L	–	–	–	–	–	–	–
O=P(O)(O)C(CS)CCCCc1ccccc1 (configuration not stated)	8.6 µM	8.5 µM	16 µM	94%	31%	42%	–	–	–	–	–	2 to 4	2 to 4	–	–	–	–	–
CC(=O)SCC(CCCCc1ccccc1)P(=O)(O)O (configuration not stated)	1.8 µM	2.5 µM	20 µM	97%	50%	37%	> 500 mg/L	2 mg/L	32 mg/L	> 500 mg/L	32 mg/L	–	–	–	–	–	–	–
O=P(O)(O)C(CS)CCc1ccccc1 (configuration not stated)	7.8 µM	5.9 µM	23 µM	92%	37%	42%	> 500 mg/L	4 mg/L	32 mg/L	> 500 mg/L	32 mg/L	2 to 4	2 to 4	–	–	–	–	–
CCOP(=O)(OCC)C(CO)CCc1ccccc1 (configuration not stated)	> 10 µM	> 10 µM	> 10 µM	–	–	–	–	–	–	–	–	–	–	–	–	–	–	–
CCOP(=O)(OCC)C(CO)CCCc1ccccc1 (configuration not stated)	> 10 µM	> 10 µM	> 10 µM	inactive	inactive	inactive	–	–	–	–	–	–	–	–	–	–	–	–
CC(=O)SCC(CCCc1ccccc1)P(=O)(O)O (configuration not stated)	4.7 µM	6.6 µM	26 µM	95%	37%	38%	> 500 mg/L	1 mg/L	32 mg/L	> 500 mg/L	32 mg/L	–	–	> 1000 mg/L	–	–	–	–
c1ccc(CCCC(CSC2CCCCC2)c2nnn[nH]2)cc1 (configuration not stated)	5 µM	10 µM	36 to 162 µM	73%	8%	inactive	–	–	–	–	–	–	–	–	–	–	–	–
CC(=O)SCC(Cc1ccccc1)c1nnn[nH]1 (configuration not stated)	67 µM	81 µM	203 µM	76%	55%	32%	–	–	–	–	–	–	–	–	–	–	–	–
O=P(O)(O)C(CO)CCCCc1ccccc1 (configuration not stated)	4.5 µM	127 µM	> 10 µM	88%	14%	4%	–	–	–	–	–	–	–	–	–	–	–	–
CC(=O)SCC(CCCc1ccccc1)c1nnn[nH]1 (configuration not stated)	42 µM	144 µM	162 to 163 µM	77%	20%	–	–	–	–	–	–	–	–	–	–	–	–	–
CCOP(=O)(OCC)C(CS)CCCCc1ccccc1 (configuration not stated)	1.67 µM	–	–	–	–	–	–	–	–	–	–	–	–	–	Nd(Insoluble)	Nd(Insoluble)	–	–
O=C(O)C(CS)CCCCc1ccccc1 (configuration not stated)	2.9 µM	56 µM	–	–	–	–	–	–	–	–	–	–	–	–	–	–	1.1 µM	–
CCOP(=O)(OCC)C(CCc1ccccc1)CSC(C)=O (configuration not stated)	133 µM	–	18 µM	17%	25%	inactive	–	–	–	–	–	–	–	–	–	–	–	–
O=P(O)(O)C(CS)CCCc1ccccc1 (configuration not stated)	33.2 µM	7.1 µM	28 µM	95%	46%	45%	1000 mg/L (≈ 3840 µM)	1 mg/L	32 mg/L	1000 mg/L (≈ 3840 µM)	32 mg/L	–	–	> 1000 mg/L	–	–	–	–
O=P(O)(O)C(CO)CCc1ccccc1 (configuration not stated)	27 to 35 µM	59 µM	99 µM	61%	23%	3.75%	–	–	–	–	–	–	–	–	–	–	–	–
CCOP(=O)(OCC)C(CS)CCc1ccccc1 (configuration not stated)	0.89 µM	2.2 µM	0.18 µM	78%	64%	33%	> 500 mg/L	8 mg/L	32 mg/L	> 500 mg/L	32 mg/L	–	–	–	–	–	–	5
CCOP(=O)(OCC)C(CCCCc1ccccc1)CSC(C)=O (configuration not stated)	20 µM	–	13 µM	12%	25%	inactive	–	–	–	–	–	–	–	–	–	–	–	–
CCOP(=O)(OCC)C(CCCc1ccccc1)CSC(C)=O (configuration not stated)	34 µM	–	26 µM	14%	21%	inactive	> 1000 mg/L	4 to 8 mg/L	64 mg/L	> 1000 mg/L	32 mg/L	–	–	> 1000 mg/L	–	–	–	–
